Results from different studies.
EGFR G719S: Epidermal growth factor receptor (EGFR, Homo sapiens, UniProt P00533, G719S)
EGFR L858R: Epidermal growth factor receptor (EGFR, Homo sapiens, UniProt P00533, L858R)
EGFR G719C: Epidermal growth factor receptor (EGFR, Homo sapiens, UniProt P00533, G719C)
EGFR: Epidermal growth factor receptor (EGFR, Homo sapiens, UniProt P00533)
EGFR del752-759: Epidermal growth factor receptor (EGFR, Homo sapiens, UniProt P00533, del752-759)
EGFR L861Q: Epidermal growth factor receptor (EGFR, Homo sapiens, UniProt P00533, L861Q)
EGFR L858R/T790M: Epidermal growth factor receptor (EGFR, Homo sapiens, UniProt P00533, L858R/T790M)
EGFR T790M: Epidermal growth factor receptor (EGFR, Homo sapiens, UniProt P00533, T790M)

Structure (SMILES)	target	effect on	technique	tested at	remaining binding [%]
CC1CCCN1c1nccc(-c2cnn3ncccc23)n1 (stereo not shown)	EGFR G719S	binding		1 µM	100
Nc1cnc(N2CCc3cc(S(=O)(=O)Nc4c(F)cc(Cl)cc4F)cc(N4CCCC4=O)c32)nc1	EGFR L858R	cell-free assay	competition with immobilised ligand	1 µM	85
COc1cnc(Nc2cccc(S(N)(=O)=O)c2)nc1N1CCN(c2ccccc2)CC1	EGFR G719C	binding	competition with immobilised ligand	1 µM	100
Nc1ncc2c(n1)-c1c([nH]c3ccc(C#CC4CC4)cc13)CCCC2	EGFR	binding	competition with immobilised ligand	1 µM	80
CO[C@@H](C)c1c(Nc2ccc([C@@H](N(C)C(=O)C3CCS(=O)(=O)CC3)C(F)(F)F)cc2)cnc2cc(Cl)nn12	EGFR G719S	cell-free assay	competition with immobilised ligand	1 µM	96
Cc1cnn2ncc(-c3ccnc(N(C)C)n3)c2c1	EGFR del752-759	binding		1 µM	100
CN(C(=O)c1ccccc1)c1cc(N(C)c2ccc3c(c2)CCc2ccc(C(=O)NCCN4CCOCC4)cc2C3=O)ccc1F	EGFR L861Q	cell-free assay	competition with immobilised ligand	1 µM	100
O=C(NCC1CCOCC1)c1n[nH]cc1NC(=O)c1c(F)cccc1F	EGFR del752-759	binding	competition with immobilised ligand	1 µM	100
CN(C)CC#Cc1ccc(OCCCc2sc(N3CCc4cccc(C(=O)Nc5nc6ccccc6s5)c4C3)nc2C(=O)O)c(F)c1	Epidermal growth factor receptor (EGFR, Homo sapiens, UniProt P00533, del747-752/P753S)	cell-free assay	competition with immobilised ligand	1 µM	100
CCN1CCN(Cc2ccc(C(=O)Nc3ccc(C)c(Oc4ccc5c(c4)CC(=O)N5)c3)cc2C(F)(F)F)CC1	EGFR L858R	binding	competition with immobilised ligand	1 µM	100
C[C@H]1CCN(c2nccc(-c3cnn4ncccc34)n2)C1	EGFR L858R	binding		1 µM	100
CNC(=O)[C@@H]1CC[C@@H](n2c(-c3ccc4cnccc4c3)nc3ccc(C(=O)NCc4cccc(C(N)=O)c4)cc32)C1	EGFR L858R/T790M	binding	competition with immobilised ligand	1 µM	92
CCS(=O)(=O)c1cc2cc(C[C@@](O)(CC(C)(C)c3ccc(F)cc3C(N)=O)C(F)(F)F)[nH]c2cn1	Epidermal growth factor receptor (EGFR, Homo sapiens, UniProt P00533, del747-750/T751S)	cell-free assay	competition with immobilised ligand	1 µM	93
CN(C)c1ncc(F)c(-c2cnn3ncccc23)n1	EGFR L858R/T790M	binding		1 µM	74
COc1cc(-c2cn(C3CCc4c(F)cccc4N(CC(F)(F)F)C3=O)nn2)ccc1-n1cnc(C)c1 (stereo not shown)	EGFR L858R	cell-free assay	competition with immobilised ligand	1 µM	100
O=C(NCCCN1CCOCC1)c1ccc(Nc2nccc(-c3cc4ccccc4s3)n2)cc1	EGFR L858R/T790M	binding	competition with immobilised ligand	1 µM	75
O=C(Nc1c[nH]nc1C(=O)NC1CCNCC1)c1cc(F)cc(F)c1	EGFR L858R/T790M	binding	competition with immobilised ligand	1 µM	100
COc1cnc(Nc2cccc(S(N)(=O)=O)c2)nc1N1CCN(c2ccccc2)C(=O)C1	Epidermal growth factor receptor (EGFR, Homo sapiens, UniProt P00533, del746-750)	binding	competition with immobilised ligand	1 µM	96
O=C(NCCCN1CCOCC1)c1ccc(Nc2ncc(Cl)c(-c3ccc(Cl)s3)n2)cc1	EGFR L858R	binding	competition with immobilised ligand	1 µM	82
CN(C)c1nccc(-c2cnc3ncccn23)n1	EGFR G719C	binding		1 µM	100
Cc1cnc(Nc2ccc(C(=O)N3CCC(N4CCCC4)CC3)cc2)nc1-c1cc2ccccc2s1	EGFR G719S	binding	competition with immobilised ligand	1 µM	97
Cn1nc(C(=O)NCc2ccc(C(=O)O)cc2)cc1-c1ccc2[nH]ccc2c1	EGFR L861Q	cell-free assay	competition with immobilised ligand	0.1 µM	69
O=C(c1ccc(Nc2ncc(Cl)c(-c3ccc(Cl)s3)n2)cc1)N1CCC(N2CCCC2)CC1	EGFR	binding	competition with immobilised ligand	1 µM	86
CN(c1ccnc(CNc2nc(Nc3ccc4c(c3)CC(=O)N4)ncc2C(F)(F)F)n1)S(C)(=O)=O	EGFR del752-759	cell-free assay	competition with immobilised ligand	1 µM	76
O=C(c1ccc(Nc2nccc(-c3cc4ccccc4s3)n2)cc1)N1CCC(N2CCCC2)CC1	EGFR L858R	binding	competition with immobilised ligand	1 µM	100
CN(c1nccc(-c2cnn3ncccc23)n1)C1CC1	EGFR T790M	binding		1 µM	100
O=C(c1ccc(Nc2ncc(Cl)c(-c3cc4ccccc4s3)n2)cc1)N1CCC(N2CCCC2)CC1	EGFR	binding	competition with immobilised ligand	1 µM	90
c1cncc(-c2cccc(Nc3nccc(NC4CCCCC4)n3)c2)c1	EGFR T790M	binding	competition with immobilised ligand	10 µM	33
